A short description of data set [1]: Prodrug conversion in Lewis rat blood assessed as parent compound levels at 2 mg/kg, po after 24 hrs. The format is ADME, organism-based. The following applies: in vivo, read-out: Drug metabolism.
The species named for data set [2] is Mus musculus. Kind of data set: Pulmonary toxicity in mouse assessed as increase in BAL protein levels at 30 times ED50. The format is organism-based. Conditions: in vivo.
The test system of data set [3] is Rattus norvegicus. Kind of data set: Immunosuppressive activity in Lewis rat assessed as reduction in blood lymphocytes count at 2 mg/kg, po after 4 hrs relative to control. Also noted: scale not given: the % may be the effect or the level left. In kind it is functional. The gist of the method:
(§1)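 Oral dosing in Lewis rats, with PEG300 as vehicle, given as solution or suspension adjusted for free test article if salt forms are used. Blood sampled at several time points. Lymphocytes counted on a hematology analyzer. Result is the reduction in circulating lymphocyte percentage versus the vehicle group at each time, averaged per group (n = 2).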

The nature of data set [4]: Prodrug conversion in Lewis rat blood assessed as parent compound levels at 2 mg/kg, po after 48 hrs. In kind it is ADME, organism-based. Conditions: in vivo, read-out: Drug metabolism.
Data set [5] can be described thus: Prodrug conversion in Lewis rat blood assessed as formation phosphate metabolite at 2 mg/kg, po after 4 hrs. Conditions: in vivo. In kind it is ADME, organism-based.
Data set [6] can be described thus: Half life in Lewis rat at 2 mg/kg, po after 72 hrs. The format is ADME, organism-based. Conditions: in vivo.
Data set [7] is filed under the species Mus musculus. The data set is described as follows: Pulmonary toxicity in mouse assessed as increase in BAL protein levels up to 10 times ED50. In kind it is organism-based. The following applies: in vivo.
A short description of data set [8]: Prodrug conversion in Lewis rat blood assessed as parent compound levels at 2 mg/kg, po after 4 hrs. The following applies: in vivo, read-out: Drug metabolism. The format is ADME, organism-based.
The test system of data set [9] is Rattus norvegicus. The data set is described as follows: Immunosuppressive activity in Lewis rat assessed as reduction in blood lymphocytes count at 2 mg/kg, po after 24 hrs relative to control. Further details: scale not given: the % may be the effect or the level left. The format is functional. The gist of the method: as §1
Data set [10] has as its system Rattus norvegicus. The data set is described as follows: Immunosuppressive activity in po dosed Lewis rat assessed as reduction in blood lymphocytes after 24 hrs. The format is functional. The method in brief:
as §1

Data set [11] is described as follows: Prodrug conversion in Lewis rat blood assessed as formation phosphate metabolite at 2 mg/kg, po after 24 hrs. The format is ADME, organism-based. The following applies: in vivo.
For data set [12], the species on record is Mus musculus. The data set is described as follows: Pulmonary toxicity in mouse assessed as increase in BAL protein levels at 60 times ED50. In kind it is organism-based. Conditions: in vivo.
Data set [13] is described as follows: Prodrug conversion in Lewis rat blood assessed as formation phosphate metabolite at 2 mg/kg, po after 48 hrs. The format is ADME, organism-based. The following applies: in vivo.
Data set [14] deals with Rattus norvegicus. The data set is described as follows: Immunosuppressive activity in Lewis rat assessed as reduction in blood lymphocytes count at 2 mg/kg, po after 48 hrs relative to control. In kind it is functional. Also noted: scale not given: the % may be the effect or the level left. The gist of the method: as §1
The subject of data set [15] is Cardiac muscle cell. Kind of data set: Toxicity in human inducible pluripotent stem cell derived cardiomyocytes assessed as reduction in beating rate at 10 nM after 20 mins by multi-electrode array electrophysiology study. Conditions: 0.01 µM. In kind it is cell-based. The gist of the method:
(§2)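 hiPSC cardiomyocytes were grown 7 days at 7% CO2 on gelatin, then co-cultured with 10% cardiac fibroblasts for 7 days on laminin-coated 9-well MEA plates until they formed a beating monolayer. After 20-60 min equilibration at 37 °C, compound was added in maintenance medium (DMSO or NaOH vehicle below 0.1% or 30 µM). Field potentials were recorded at 10 kHz from 28 electrodes/well for at least 2 h. Reported as mean change in beating rate versus control, mean ± SD of ≥3 experiments.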

For data set [16], the target named is Sphingosine 1-phosphate receptor 1 (Homo sapiens, UniProt P21453). The data set is described as follows: Agonist activity at human S1P1 receptor expressed in CHO cell membranes after 45 mins by [35S]GTPgammaS binding assay. In kind it is functional. The method in brief: (§3)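 Membranes from S1P1/CHO or EDG3-Ga15-bla HEK293T cells (final protein 3 µg/well) incubated with compound (11-point, 3-fold dilution) and [35S]GTP 0.2 nM final in 20 mM HEPES pH 7.5, 10 mM MgCl2, 150 mM NaCl, 1 mM EGTA, 1 mM DTT, 10 µM GDP, 0.1% fatty acid free BSA, 10 µg/ml saponin, 45 min at room temperature. Filter capture, scintillation counting; EC50 taken at 50% of each compound's Ymax.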

The subject of data set [17] is Cardiac muscle cell. Kind of data set: Toxicity in human inducible pluripotent stem cell derived cardiomyocytes assessed as reduction in beating rate at 1 nM after 20 mins by multi-electrode array electrophysiology study. In kind it is cell-based. Conditions: 0.001 µM. The method in brief:
as §2

Data set [18] has as its target Sphingosine 1-phosphate receptor 3 (Homo sapiens, UniProt Q99500). The data set is described as follows: Agonist activity at human EDG3-Ga15-bla expressed in HEK293T cells after 45 mins by [35S]GTPgammaS binding assay. In kind it is functional, cell-based. The method in brief: as §3
The species entered for data set [19] is Mus musculus. The data set is described as follows: Pulmonary toxicity in mouse assessed as increase in BAL protein levels at 15 times ED50. The format is organism-based. The following applies: in vivo.
The species entered for data set [20] is Mus musculus. The data set is described as follows: Pulmonary toxicity in mouse assessed as increase in BAL protein levels at 5 times ED50. Conditions: in vivo. The format is organism-based.
Data set [21] can be described thus: Half life in rat. Conditions: in vivo. In kind it is ADME, organism-based.
The species entered for data set [22] is Mus musculus. The data set is described as follows: Pulmonary toxicity in mouse assessed as increase in BAL protein levels at 20 times ED50 relative to control. In kind it is organism-based. The following applies: in vivo.
The species entered for data set [23] is Mus musculus. Kind of data set: Pulmonary toxicity in mouse assessed as increase in BAL protein levels at ED50. In kind it is organism-based. The following applies: in vivo.

Sphingosine 1-phosphate receptor 1, sequence (P21453 whole entry): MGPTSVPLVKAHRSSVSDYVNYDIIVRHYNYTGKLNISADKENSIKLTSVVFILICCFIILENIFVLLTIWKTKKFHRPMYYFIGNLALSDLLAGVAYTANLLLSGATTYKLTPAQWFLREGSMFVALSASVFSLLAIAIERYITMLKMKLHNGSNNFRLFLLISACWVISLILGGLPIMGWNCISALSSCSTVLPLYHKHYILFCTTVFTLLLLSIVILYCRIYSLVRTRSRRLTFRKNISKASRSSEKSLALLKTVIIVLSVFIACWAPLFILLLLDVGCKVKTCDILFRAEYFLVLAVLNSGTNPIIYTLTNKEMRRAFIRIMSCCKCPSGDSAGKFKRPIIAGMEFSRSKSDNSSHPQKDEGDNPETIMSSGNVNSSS
Sphingosine 1-phosphate receptor 3, sequence (Q99500 whole entry): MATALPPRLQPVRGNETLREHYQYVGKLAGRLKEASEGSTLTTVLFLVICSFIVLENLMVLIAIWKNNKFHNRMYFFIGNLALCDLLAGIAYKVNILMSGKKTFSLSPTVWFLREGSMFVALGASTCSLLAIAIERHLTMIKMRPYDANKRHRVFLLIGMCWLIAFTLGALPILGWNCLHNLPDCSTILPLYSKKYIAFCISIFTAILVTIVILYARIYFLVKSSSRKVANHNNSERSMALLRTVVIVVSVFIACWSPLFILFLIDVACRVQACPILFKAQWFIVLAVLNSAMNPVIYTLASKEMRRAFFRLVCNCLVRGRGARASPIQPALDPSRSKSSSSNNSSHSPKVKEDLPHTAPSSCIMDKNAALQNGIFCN

For the compound `CCCCCc1nc2c(s1)-c1ccc([C@H]3CC[C@](N)(CO)C3)cc1CC2`, the concentration in [1] amounted to 55 nM; in data set [4], 25 nM; in data set [8] it was 100 nM. Also, the Activity result is listed as “Non-Toxic” in the data set listed under Mus musculus [2]; 33% in the data set on Rattus norvegicus [3]; “Non-Toxic” in the data set listed under Mus musculus [7]; 83% in the data set with Rattus norvegicus [9]; “Toxic” in the data set filed under Mus musculus [12]; 56% with Rattus norvegicus [14]. The figures for the Drug metabolism in [5], in data set [11] and in [13] were 91 nM, 56 nM and 16 nM, respectively. Moreover, the half-life in data set [6] was 20 h. Moreover, in the data set with Rattus norvegicus [10], the ED50 was 0.5 mg/kg.
For the compound `CCCCCc1nc2c(s1)-c1ccc([C@H]3CC[C@](N)(COP(=O)(O)O)C3)cc1CC2`, the Activity result with Cardiac muscle cell [15] and in the data set on Cardiac muscle cell [17] was “Toxic” each time. Further, the results for the concentration for a half-maximal effect (EC50) in [16] and in data set [18] were 21 nM and over 3000 nM, respectively. In data set [16], the maximal response (Emax) came to 79%.
On to `CCCCSc1nc2c(s1)-c1ccc([C@H]3CC[C@](N)(CO)C3)cc1CC2`, for which the concentration in data set [1] was 1.4 nM; in data set [4], under 1 nM; in [8], 9.1 nM. For the same compound, the Activity entry in the data set listed under Mus musculus [19] was “Toxic”; with Rattus norvegicus [3], 82%; in the data set on Rattus norvegicus [9], 48%; in the data set filed under Mus musculus [20], “Toxic”; in the data set with Rattus norvegicus [14], 16%. Besides, the Drug metabolism in data set [5] was 15 nM; in data set [11] it was 2.3 nM; in data set [13] it was under 1 nM. In data set [6], this compound had a half-life of under 5 h. Further, the ED50 in the data set on Rattus norvegicus [10] was 2 mg/kg.
For the compound `CCCCCC[C@@H]1CCc2cc([C@H]3CC[C@](N)(CO)C3)ccc2C1` [BMS-986104], the half-life in data set [21] was 162 h.
With `CCCCOCCOc1nc2c(s1)-c1ccc([C@H]3CC[C@](N)(CO)C3)cc1CC2`, the concentration was found to be 140 nM in [1], 27 nM in [4] and 200 nM in [8]. Besides, the Activity is recorded as 79% in the data set on Rattus norvegicus [3], 87% in the data set with Rattus norvegicus [9] and 82% in the data set on Rattus norvegicus [14]. Further, the Drug metabolism in data set [5] came to 120 nM; in [11] it was 58 nM; in data set [13], 18 nM. Also, the half-life in data set [6] is 20 h. The “fold change (FC)” value in the data set filed under Mus musculus [22] was 5. In the data set with Rattus norvegicus [10], the ED50 was found to be 0.25 mg/kg.
Consider `CCCCOc1nc2c(s1)-c1ccc([C@H]3CC[C@](N)(CO)C3)cc1CC2`, for which the concentration in data set [1] is 7 nM; in [4], under 5 nM; in data set [8], 35 nM. Also, the Activity was 74% in the data set with Rattus norvegicus [3], 68% in the data set on Rattus norvegicus [9], “Toxic” in the data set listed under Mus musculus [23] and 26% with Rattus norvegicus [14]. Besides, the results for the Drug metabolism in data set [5], in data set [11] and in [13] were 34 nM, 20 nM and 4 nM, respectively. This compound also showed a half-life in data set [6] of 5 h. For the same compound, the 50% effective dose (ED50) with Rattus norvegicus [10] came to 1 mg/kg.

The record behind these values is ChEMBL document CHEMBL4251543, “Identification of potent tricyclic prodrug S1P1 receptor modulators” (Medchemcomm, 2017).
